High-throughput results from PubChem.
Dynein cargo inh = blocks dynein driven cargo transport along microtubules. 3617.4 mouse cells, GR-EGFP nuclear translocation imaging; test concentration mostly 20 µM; stimulated with dexamethasone, 1 µM; hits give low values. z-score, hits read low. 220,000 tested, 0.47% active;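 active = plate z-score of nuclear minus cytoplasmic receptor signal below a set negative limit, without overly bright fluorescence or cell loss, cut at about -3.5 in these data, passing the limit was not always enough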;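 also: z-score of nuclear minus cytoplasmic ring GR-EGFP intensity difference per well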
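Buffer or medium: Induction medium lacking tetracycline, stripped serum | Also added: Dexamethasone agonist, 1.0 µM final, for 30 min | Timing: 48 h induction, 1 h compound, 30 min dex at 37 °C | Detection: Formaldehyde fixation, Hoechst nuclear stain, 10x automated fluorescence imaging | Measure: Nuclear versus cytoplasmic GR-EGFP signal, averaged per well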
MT stabilizer = microtubule stabilizers in HeLa cells. HeLa tubulin immunostaining HCS, 24 h; share of cells brighter than vehicle mean+2SD. % tubulin-high responders, % at 10 µM. 200,000 tested, 0.83% active;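 active = plate Z-score above 3 for both tubulin-high and condensed-nucleus cell shares, with cell loss under 80%, at 10 µM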;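 also: anti alpha tubulin signal scored within the nucleus-defined area of each cell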
Tb hexokinase = blocks Trypanosoma brucei hexokinase 1 activity; recombinant TbHK1, G6PDH-coupled NADH A340; 220,000 tested, 0.11% active; inhibition, % at 10 µM;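 active = inhibition of 50% or more in the single-dose primary screen; inactive = inhibition below 50%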
Rad51 HR inh = Rad51 (human) homologous recombination inhibition. hRad51 DNA strand exchange, fluorescence dequenching. inhibition, % at 10 µM. 200,000 tested, 0.085% active. AID 1385;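 active = inhibition above 40% at the single screening dose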;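 also: 0% = DMSO control wells and 100% = blanks with heterologous ssDNA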
Target sequence (Q06609 whole entry, looked up): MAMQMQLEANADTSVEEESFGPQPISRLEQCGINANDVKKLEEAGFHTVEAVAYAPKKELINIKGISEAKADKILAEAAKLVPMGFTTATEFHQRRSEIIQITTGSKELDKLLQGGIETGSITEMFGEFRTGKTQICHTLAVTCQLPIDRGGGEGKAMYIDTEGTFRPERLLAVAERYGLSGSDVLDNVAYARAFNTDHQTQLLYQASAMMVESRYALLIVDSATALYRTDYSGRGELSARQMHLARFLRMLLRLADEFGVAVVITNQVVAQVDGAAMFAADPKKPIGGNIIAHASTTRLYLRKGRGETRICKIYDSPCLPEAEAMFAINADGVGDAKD
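Read-out basis: percent inhibition relative to plate controls and blanks / Assay system: human Rad51 nucleoprotein filaments preassembled on unlabelled ssDNA / Timing: filaments 15 min 37 °C, then compound 30 min / Control set: per-plate controls and blanks / Technique: fluorescence dequenching at 485/520 nm / Compound: 10 µM final, single point / Also added: Fluorescein- and BHQ1-tagged 47-mer duplex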
bCat nuc transl = beta-catenin nuclear translocation modulation; nuclear translocation activity, % at 5 µM; HeLa beta-catenin nuclear translocation, immunofluorescence imaging; 190,000 tested, 0.3% active;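 active = nuclear translocation activity above 50% at 5 µM, with a well cell count of 50 or more; inconclusive = wells under 50 cells across six images, flagged as toxic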;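 also: per-cell ratio of nuclear to cytoplasmic median beta-catenin stain intensity; plate controls were DMSO negative control for no effect and GSK-3 inhibitor IX positive control for full effect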
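Assay system: human HeLa cells, native beta-catenin; doses: 5 µM primary, 0.02–20 µM confirmation; incubation: compound treatment 24 h, 37°C, 5% CO2; technique: fluorescence imaging of beta-catenin antibody stain plus DAPI; measure: % activation, nuclear-to-cytoplasmic median beta-catenin signal ratio per cell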
Dynein confirm = dynein cargo transport inhibition, confirmation; 1,000 tested, 69% active; calls only at 20 µM; AID 463116; 3617.4 GR-EGFP nuclear translocation imaging, dexamethasone-induced; shares compounds with Dynein cargo inh;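 active = inhibition of receptor movement into the nucleus at or above a set limit in both runs, with normal cell brightness and cell count; inconclusive = limit reached in only one run, brightness and count normal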;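 also: dexamethasone at 1 µM final in well for 30 min; nuclear minus cytoplasmic GR-EGFP mean intensity difference in channel 2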
* hit, by the source's call. Shown are actives, neighbours in structure and some others; about 1.5% of the full set was active somewhere.

How did O=C1C=C(c2ccccc2)C(=O)N1Nc1ccccc1 do in these assays?
Dynein cargo inh: -1.21; MT stabilizer: 1.0; Tb hexokinase: -7.8; Rad51 HR inh: -6.8

Results for CCOC(=O)c1c(NC(=S)N2CCCCC2)sc2c1CCN(C(=O)OCC)C2 ?
Dynein cargo inh: -3.64*; Tb hexokinase: -24.5; Rad51 HR inh: -4.1; bCat nuc transl: -0.2; Dynein confirm: active

Results for Cc1cc(NC(=O)C2CCN(S(=O)(=O)c3cccs3)CC2)no1 ?
Dynein cargo inh: 0.895; MT stabilizer: 3.3; Tb hexokinase: 0.0; Rad51 HR inh: 4.0; bCat nuc transl: -2.3

How did COc1ccccc1N(C(C)=O)C1SC(=O)N(c2ccccc2)C1=O (stereo unspecified) do in these assays?
Dynein cargo inh: 1.92; MT stabilizer: 4.6; Tb hexokinase: 0.4; Rad51 HR inh: -2.3; bCat nuc transl: -0.3

How did COc1ccc(NS(=O)(=O)c2ccc(Cl)c(N)c2)cc1Br do in these assays?
Dynein cargo inh: 0.489; MT stabilizer: 2.4; Tb hexokinase: 0.4; Rad51 HR inh: -3.1; bCat nuc transl: -1.3

How did CC1(C)CC(=O)C=C(NNC(=O)c2ccc(N)cc2)C1 do in these assays?
Dynein cargo inh: -0.526; MT stabilizer: 3.0; Tb hexokinase: -6.8; Rad51 HR inh: -1.4; bCat nuc transl: 0.9

What do the screens show for `O=C(Cn1ncc(Cl)c(Cl)c1=O)N1CCN(S(=O)(=O)c2ccc3ccccc3c2)CC1`?
Dynein cargo inh: -4.02*; MT stabilizer: 7.9; Tb hexokinase: -5.9; Rad51 HR inh: -2.7; bCat nuc transl: 1.1; Dynein confirm: active

What do the screens show for `CCOC(=O)c1c(C)oc2c1c(C(c1cccnc1)N1CCN(C)CC1)c(O)c1ccccc12` (stereo unspecified)?
bCat nuc transl: -3.5

How did S=c1[nH]nc(-c2ccco2)n1/N=C/c1c(Cl)cccc1Cl do in these assays?
Dynein cargo inh: -1.3; Tb hexokinase: -22.9; Rad51 HR inh: 15.1; bCat nuc transl: -0.2

Results for Cc1cc(C)nc(S/C=C/C(=O)c2ccccc2F)n1 ?
Dynein cargo inh: -3.67*; Tb hexokinase: -9.7; Rad51 HR inh: 8.1; bCat nuc transl: 5.4; Dynein confirm: active

What do the screens show for `O=C(/C=C/c1cc(Br)ccc1O)c1ccco1`?
Dynein cargo inh: -4.73*; Tb hexokinase: -30.7; bCat nuc transl: 1.1; Dynein confirm: inactive

How did COCCn1c(-c2ccc(C#N)cc2)nc2c1c(=O)[nH]c(=O)n2Cc1ccccc1 do in these assays?
Dynein cargo inh: 0.167; MT stabilizer: 2.2; Tb hexokinase: -4.1; Rad51 HR inh: 13.2; bCat nuc transl: -1.8

Results for O=C(CCSc1ccccn1)c1ccccc1 ?
Dynein cargo inh: -3.96*; MT stabilizer: 3.0; Tb hexokinase: -11.2; Rad51 HR inh: 29.9; bCat nuc transl: 0.1; Dynein confirm: inactive

What do the screens show for `O=C(c1ccc(S(=O)(=O)Cc2cc(F)ccc2F)c([N+](=O)[O-])c1)N1CCCC1`?
Dynein cargo inh: -4.61*; MT stabilizer: 3.6; Tb hexokinase: -1.2; Rad51 HR inh: 2.5; bCat nuc transl: -1.0; Dynein confirm: active

What do the screens show for `c1ccc(CN2CCN(CCOCCOc3cccc4ccccc34)CC2)cc1`?
Dynein cargo inh: -0.558; MT stabilizer: 5.4; Tb hexokinase: 6.4; Rad51 HR inh: -9.2; bCat nuc transl: -0.6

Results for CNCc1ccccc1OCc1ccc(F)cc1 ?
Dynein cargo inh: -0.707; MT stabilizer: 2.4; Tb hexokinase: -5.8; Rad51 HR inh: -3.0; bCat nuc transl: -0.4

Results for CCN(CC)S(=O)(=O)c1cc(NC(=O)Cn2ncc(Cl)c(Cl)c2=O)ccc1C ?
Dynein cargo inh: -4.52*; Tb hexokinase: 15.8; Rad51 HR inh: -3.6; bCat nuc transl: -1.2; Dynein confirm: active

How did C/C(=N/NC(=O)COc1cc(C)ccc1C(C)C)C(=O)O do in these assays?
Dynein cargo inh: 0.0653; MT stabilizer: 1.7; Tb hexokinase: 8.6; Rad51 HR inh: -7.7; bCat nuc transl: -0.2
